Values after ≈ are worked out from the molar mass of the structure shown.
Legend:
[1] = target: T1, Multidrug efflux pump subunit AcrB (Escherichia coli (strain K12)) (UniProt P31224); assay: Inhibition of AcrB in multidrug-resistant Escherichia coli BW25113 assessed as potentiation of erythromycin-induced antibacterial activity by measuring erythromycin MIC at 8 ug/ml by checkerboard titration method (reference value: 64 ug/ml); conditions: dose 8.0 µg/ml
T1 sequence (whole entry): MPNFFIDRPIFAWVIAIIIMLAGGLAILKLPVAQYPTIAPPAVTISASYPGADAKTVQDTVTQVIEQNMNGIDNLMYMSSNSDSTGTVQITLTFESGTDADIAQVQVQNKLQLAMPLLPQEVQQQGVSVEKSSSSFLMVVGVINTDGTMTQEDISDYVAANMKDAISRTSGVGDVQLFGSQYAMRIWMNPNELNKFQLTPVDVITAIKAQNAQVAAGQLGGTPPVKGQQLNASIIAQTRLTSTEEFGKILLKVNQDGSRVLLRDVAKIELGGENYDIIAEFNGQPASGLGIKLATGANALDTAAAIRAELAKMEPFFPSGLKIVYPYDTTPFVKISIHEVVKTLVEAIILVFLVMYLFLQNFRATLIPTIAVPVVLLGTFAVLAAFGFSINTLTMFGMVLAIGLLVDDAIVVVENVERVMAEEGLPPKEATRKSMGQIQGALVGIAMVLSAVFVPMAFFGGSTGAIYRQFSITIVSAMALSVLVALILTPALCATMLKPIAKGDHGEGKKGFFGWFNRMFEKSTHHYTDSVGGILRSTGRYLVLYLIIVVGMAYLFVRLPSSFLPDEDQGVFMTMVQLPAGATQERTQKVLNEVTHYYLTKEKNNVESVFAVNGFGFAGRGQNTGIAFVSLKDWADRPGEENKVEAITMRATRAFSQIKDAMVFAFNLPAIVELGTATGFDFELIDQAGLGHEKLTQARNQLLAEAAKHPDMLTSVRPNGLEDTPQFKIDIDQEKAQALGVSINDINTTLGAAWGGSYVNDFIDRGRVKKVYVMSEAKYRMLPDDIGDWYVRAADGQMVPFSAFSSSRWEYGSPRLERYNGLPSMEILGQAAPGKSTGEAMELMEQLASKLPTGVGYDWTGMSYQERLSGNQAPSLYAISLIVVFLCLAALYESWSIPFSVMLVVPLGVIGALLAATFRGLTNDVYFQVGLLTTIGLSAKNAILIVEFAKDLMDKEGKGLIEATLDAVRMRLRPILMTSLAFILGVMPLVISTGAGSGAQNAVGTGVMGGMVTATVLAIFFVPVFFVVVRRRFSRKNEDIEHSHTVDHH

[2] = Toxicity in multidrug-resistant Escherichia coli BW25113 assessed as growth inhibition by two-fold broth dilution method
[3] = Toxicity in multidrug-resistant Escherichia coli BW25113 harboring AcrB deletion mutant assessed as growth inhibition by two-fold broth dilution method
[4] = target: T1, Multidrug efflux pump subunit AcrB (Escherichia coli (strain K12)); assay: Inhibition of AcrB in multidrug-resistant Escherichia coli BW25113 assessed as potentiation of chloramphenicol-induced antibacterial activity by measuring chloramphenicol MIC at 8 ug/ml by checkerboard titration method (reference value: 8 ug/ml); conditions: dose 8.0 µg/ml
[5] = target: T1, Multidrug efflux pump subunit AcrB (Escherichia coli (strain K12)); assay: Inhibition of AcrB in multidrug-resistant Escherichia coli BW25113 assessed as potentiation of chloramphenicol-induced antibacterial activity by measuring chloramphenicol MIC at 16 ug/ml by checkerboard titration method (reference value: 8 ug/ml); conditions: dose 16.0 µg/ml
[6] = target: T1, Multidrug efflux pump subunit AcrB (Escherichia coli (strain K12)); assay: Inhibition of AcrB in multidrug-resistant Escherichia coli BW25113 assessed as potentiation of chloramphenicol-induced antibacterial activity by measuring chloramphenicol MIC at 64 ug/ml by checkerboard titration method (reference value: 8 ug/ml); conditions: dose 64.0 µg/ml
[7] = target: T1, Multidrug efflux pump subunit AcrB (Escherichia coli (strain K12)); assay: Inhibition of AcrB in multidrug-resistant Escherichia coli BW25113 assessed as potentiation of chloramphenicol-induced antibacterial activity by measuring chloramphenicol MIC at 128 ug/ml by checkerboard titration method (reference value: 8 ug/ml); conditions: dose 128.0 µg/ml
[8] = target: T1, Multidrug efflux pump subunit AcrB (Escherichia coli (strain K12)); assay: Inhibition of AcrB in multidrug-resistant Escherichia coli BW25113 assessed as potentiation of erythromycin-induced antibacterial activity by measuring erythromycin MIC at 32 ug/ml by checkerboard titration method (reference value: 64 ug/ml); conditions: dose 32.0 µg/ml
[9] = target: T1, Multidrug efflux pump subunit AcrB (Escherichia coli (strain K12)); assay: Inhibition of AcrB in multidrug-resistant Escherichia coli BW25113 assessed as potentiation of tetraphenylphosphonium-induced antibacterial activity by measuring tetraphenylphosphonium MIC at 8 ug/ml by checkerboard titration method (reference value: 1024 ug/ml); conditions: dose 8.0 µg/ml
[10] = target: T1, Multidrug efflux pump subunit AcrB (Escherichia coli (strain K12)); assay: Inhibition of AcrB in multidrug-resistant Escherichia coli BW25113 assessed as potentiation of tetraphenylphosphonium-induced antibacterial activity by measuring tetraphenylphosphonium MIC at 16 ug/ml by checkerboard titration method (reference value: 1024 ug/ml); conditions: dose 16.0 µg/ml
[11] = target: T1, Multidrug efflux pump subunit AcrB (Escherichia coli (strain K12)); assay: Inhibition of AcrB in multidrug-resistant Escherichia coli BW25113 assessed as potentiation of tetraphenylphosphonium-induced antibacterial activity by measuring tetraphenylphosphonium MIC at 32 ug/ml by checkerboard titration method (reference value: 1024 ug/ml); conditions: dose 32.0 µg/ml
[12] = target: T1, Multidrug efflux pump subunit AcrB (Escherichia coli (strain K12)); assay: Inhibition of AcrB in multidrug-resistant Escherichia coli BW25113 assessed as potentiation of levofloxacin-induced antibacterial activity by measuring levofloxacin MIC at 8 ug/ml by checkerboard titration method (reference value: 0.06 ug/ml); conditions: dose 8.0 µg/ml
[13] = target: T1, Multidrug efflux pump subunit AcrB (Escherichia coli (strain K12)); assay: Inhibition of AcrB in multidrug-resistant Escherichia coli BW25113 assessed as potentiation of levofloxacin-induced antibacterial activity by measuring levofloxacin MIC at 32 ug/ml by checkerboard titration method (reference value: 0.06 ug/ml); conditions: dose 32.0 µg/ml
Cell membrane = assay: Induction of inner membrane permeabilization in wild type Escherichia coli BW25113 assessed as perturbation of proton motive force at 128 ug/ml measured after 10 mins in presence of CCCP and glucose by Di0C2(3) probe based fluorescence assay; conditions: escherichia coli bw25113, 10 min, dose 128 µg/ml
In short: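 Cell suspensions were left untreated or exposed to 8-128 µg/mL compound for 10 min. DiOC₂(3) was then added and fluorescence followed to a plateau. Cells were re-energized with 0.5% glucose, and the rise in fluorescence was read as membrane-potential build-up. CCCP was added last to dissipate the potential.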

[14] = target: T1, Multidrug efflux pump subunit AcrB (Escherichia coli (strain K12)); conditions: Escherichia coli BW25113; dose 16.0 µg/ml
[15] = target: T1, Multidrug efflux pump subunit AcrB (Escherichia coli (strain K12)); conditions: Escherichia coli BW25113; dose 32.0 µg/ml
[16] = target: T1, Multidrug efflux pump subunit AcrB (Escherichia coli (strain K12)); conditions: Escherichia coli BW25113; dose 64.0 µg/ml
[17] = target: T1, Multidrug efflux pump subunit AcrB (Escherichia coli (strain K12)); conditions: Escherichia coli BW25113; dose 128.0 µg/ml

Row | SMILES | MIC [1] | MIC [2] | MIC [3] | MIC [4] | MIC [5] | MIC [6] | MIC [7] | MIC [8] | MIC [9] | MIC [10] | MIC [11] | MIC [12] | MIC [13] | Activity (Cell membrane) | MIC [14] | MIC [15] | MIC [16] | MIC [17]
1 | CC1CN(C(=O)c2cc3c(OCc4ccc(Br)cc4)cccc3c3c2CCC(C)(C)O3)CC(C)O1 (centres undefined) | 64 µg/mL | > 512 µg/mL | > 128 µg/mL | 8 µg/mL | 8 µg/mL | 8 µg/mL | 8 µg/mL | 64 µg/mL | 1020 µg/mL | 1020 µg/mL | 1020 µg/mL | 0.06 µg/mL | 0.06 µg/mL | Not Active | 16 µg/mL (≈ 29.7 µM) | 16 µg/mL (≈ 29.7 µM) | 16 µg/mL (≈ 29.7 µM) | 16 µg/mL (≈ 29.7 µM)
2 | C=CC(=O)Nc1ccc(COc2cccc3c4c(c(Cn5cnnn5)cc23)CCC(C)(C)O4)cc1 | 64 µg/mL | > 512 µg/mL | > 128 µg/mL | 8 µg/mL | 8 µg/mL | 4 µg/mL | 4 µg/mL | 32 µg/mL | 1020 µg/mL | 1020 µg/mL | 1020 µg/mL | 0.06 µg/mL | 0.06 µg/mL | Not Active | 16 µg/mL (≈ 34.1 µM) | 16 µg/mL (≈ 34.1 µM) | 16 µg/mL (≈ 34.1 µM) | 16 µg/mL (≈ 34.1 µM)
3 | CC1(C)CCc2c(Cn3cnnn3)cc3c(OCc4ccc(OC(F)(F)F)cc4)cccc3c2O1 | 64 µg/mL | > 512 µg/mL | > 128 µg/mL | 8 µg/mL | 8 µg/mL | 8 µg/mL | 4 µg/mL | 64 µg/mL | 1020 µg/mL | 1020 µg/mL | 1020 µg/mL | 0.06 µg/mL | 0.06 µg/mL | Not Active | 16 µg/mL (≈ 33 µM) | 16 µg/mL (≈ 33 µM) | 16 µg/mL (≈ 33 µM) | 16 µg/mL (≈ 33 µM)
4 | C=CC(=O)Nc1ccc(COc2cccc3c4c(c(C(=O)N5CCOCC5)cc23)CCC(C)(C)O4)cc1 | 16 µg/mL | > 512 µg/mL | > 128 µg/mL | 4 µg/mL | 4 µg/mL | 4 µg/mL | 2 µg/mL | 16 µg/mL | 512 µg/mL | 512 µg/mL | 256 µg/mL | 0.06 µg/mL | 0.06 µg/mL | Not Active | 16 µg/mL (≈ 32 µM) | 16 µg/mL (≈ 32 µM) | 16 µg/mL (≈ 32 µM) | 16 µg/mL (≈ 32 µM)
5 | CC1(C)CCc2c(-c3nnco3)cc3c(OCc4ccc([N+](=O)[O-])cc4)cccc3c2O1 | 64 µg/mL | > 512 µg/mL | > 128 µg/mL | 8 µg/mL | 8 µg/mL | 8 µg/mL | 4 µg/mL | 64 µg/mL | 1020 µg/mL | 1020 µg/mL | 1020 µg/mL | 0.06 µg/mL | 0.06 µg/mL | Not Active | 16 µg/mL (≈ 37.1 µM) | 16 µg/mL (≈ 37.1 µM) | 16 µg/mL (≈ 37.1 µM) | 16 µg/mL (≈ 37.1 µM)
6 | CC1(C)CCc2c(-c3nnco3)cc3c(OCc4ccccc4)cccc3c2O1 | 64 µg/mL | > 512 µg/mL | > 128 µg/mL | 8 µg/mL | 8 µg/mL | 4 µg/mL | 2 µg/mL | 32 µg/mL | 512 µg/mL | 512 µg/mL | 512 µg/mL | 0.06 µg/mL | 0.06 µg/mL | – | 16 µg/mL (≈ 41.4 µM) | 16 µg/mL (≈ 41.4 µM) | 16 µg/mL (≈ 41.4 µM) | 16 µg/mL (≈ 41.4 µM)
7 | COc1cccc(COc2cccc3c4c(c(C(=O)N5CCOCC5)cc23)CCC(C)(C)O4)c1 | 64 µg/mL | > 512 µg/mL | > 128 µg/mL | 4 µg/mL | 4 µg/mL | 4 µg/mL | 2 µg/mL | 32 µg/mL | 512 µg/mL | 512 µg/mL | 512 µg/mL | 0.06 µg/mL | 0.06 µg/mL | – | 16 µg/mL (≈ 34.7 µM) | 16 µg/mL (≈ 34.7 µM) | 16 µg/mL (≈ 34.7 µM) | 16 µg/mL (≈ 34.7 µM)
